In ChEMBL document CHEMBL1143155, “Synthesis and SAR of selective muscarinic acetylcholine receptor subtype 1 (M1 mAChR) antagonists” (Bioorg Med Chem Lett, 2008):
Changes are numbered by the printed parent chain. The source made the active and inactive calls. No cut-off for these calls is given here.

Columns and labels:
[1] = biological target: T1, Muscarinic acetylcholine receptor M1 (Rattus norvegicus, UniProt P08482); assay: Antagonist activity at rat muscarinic M1 receptor expressed in CHO cells by calcium mobilization assay; format: functional, cell-based
T1 sequence (P08482 whole entry): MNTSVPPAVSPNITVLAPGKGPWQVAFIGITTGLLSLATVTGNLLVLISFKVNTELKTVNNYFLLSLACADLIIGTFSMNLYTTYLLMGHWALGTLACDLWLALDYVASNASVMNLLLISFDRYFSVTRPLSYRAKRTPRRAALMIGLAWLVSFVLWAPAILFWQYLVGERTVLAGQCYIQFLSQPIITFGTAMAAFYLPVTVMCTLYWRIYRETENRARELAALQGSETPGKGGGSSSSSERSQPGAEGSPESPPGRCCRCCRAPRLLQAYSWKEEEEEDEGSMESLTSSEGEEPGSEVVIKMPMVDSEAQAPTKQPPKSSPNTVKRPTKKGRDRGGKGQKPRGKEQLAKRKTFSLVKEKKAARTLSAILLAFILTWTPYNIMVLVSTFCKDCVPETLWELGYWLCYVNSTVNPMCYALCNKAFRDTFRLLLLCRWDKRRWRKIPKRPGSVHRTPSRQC

[2] = biological target: T2, Muscarinic acetylcholine receptor M2 (Rattus norvegicus, UniProt P10980); assay: Antagonist activity at rat muscarinic M2 receptor expressed in CHO cells by calcium mobilization assay; format: functional, cell-based
T2 sequence (P10980 whole entry): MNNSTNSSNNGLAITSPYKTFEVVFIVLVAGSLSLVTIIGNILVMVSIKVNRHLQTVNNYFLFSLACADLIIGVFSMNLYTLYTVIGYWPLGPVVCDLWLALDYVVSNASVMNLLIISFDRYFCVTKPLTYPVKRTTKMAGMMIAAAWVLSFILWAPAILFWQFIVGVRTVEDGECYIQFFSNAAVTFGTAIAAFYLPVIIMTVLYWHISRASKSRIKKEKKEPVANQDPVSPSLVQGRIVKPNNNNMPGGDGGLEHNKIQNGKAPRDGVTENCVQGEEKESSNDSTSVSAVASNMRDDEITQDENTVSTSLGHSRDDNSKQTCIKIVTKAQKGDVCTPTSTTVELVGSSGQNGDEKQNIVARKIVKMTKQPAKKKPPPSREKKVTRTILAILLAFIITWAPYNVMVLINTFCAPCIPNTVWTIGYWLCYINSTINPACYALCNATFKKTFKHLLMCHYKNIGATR

[3] = biological target: T3, Muscarinic acetylcholine receptor M3 (Rattus norvegicus, UniProt P08483); assay: Antagonist activity at rat muscarinic M3 receptor expressed in CHO cells by calcium mobilization assay; format: functional, cell-based
T3 sequence (P08483 whole entry): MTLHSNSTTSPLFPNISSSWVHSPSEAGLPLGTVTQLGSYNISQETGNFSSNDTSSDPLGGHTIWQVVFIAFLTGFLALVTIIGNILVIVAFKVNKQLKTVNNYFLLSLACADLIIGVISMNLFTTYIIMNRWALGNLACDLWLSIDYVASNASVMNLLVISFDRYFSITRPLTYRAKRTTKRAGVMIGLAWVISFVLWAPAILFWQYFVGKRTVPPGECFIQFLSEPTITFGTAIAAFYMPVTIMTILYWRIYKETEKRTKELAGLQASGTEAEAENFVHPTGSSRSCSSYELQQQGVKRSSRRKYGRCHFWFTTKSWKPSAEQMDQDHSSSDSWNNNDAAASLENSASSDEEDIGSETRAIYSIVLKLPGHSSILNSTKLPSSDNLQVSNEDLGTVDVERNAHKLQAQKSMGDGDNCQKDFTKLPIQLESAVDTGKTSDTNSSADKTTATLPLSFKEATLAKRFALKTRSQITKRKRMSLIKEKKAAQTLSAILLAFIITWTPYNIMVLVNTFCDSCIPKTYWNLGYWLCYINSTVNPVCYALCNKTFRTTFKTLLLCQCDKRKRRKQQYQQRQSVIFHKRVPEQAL

[4] = biological target: T4, Muscarinic acetylcholine receptor M4 (Rattus norvegicus, UniProt P08485); assay: Antagonist activity at rat muscarinic M4 receptor expressed in CHO cells by calcium mobilization assay; format: functional, cell-based
T4 sequence (P08485 whole entry): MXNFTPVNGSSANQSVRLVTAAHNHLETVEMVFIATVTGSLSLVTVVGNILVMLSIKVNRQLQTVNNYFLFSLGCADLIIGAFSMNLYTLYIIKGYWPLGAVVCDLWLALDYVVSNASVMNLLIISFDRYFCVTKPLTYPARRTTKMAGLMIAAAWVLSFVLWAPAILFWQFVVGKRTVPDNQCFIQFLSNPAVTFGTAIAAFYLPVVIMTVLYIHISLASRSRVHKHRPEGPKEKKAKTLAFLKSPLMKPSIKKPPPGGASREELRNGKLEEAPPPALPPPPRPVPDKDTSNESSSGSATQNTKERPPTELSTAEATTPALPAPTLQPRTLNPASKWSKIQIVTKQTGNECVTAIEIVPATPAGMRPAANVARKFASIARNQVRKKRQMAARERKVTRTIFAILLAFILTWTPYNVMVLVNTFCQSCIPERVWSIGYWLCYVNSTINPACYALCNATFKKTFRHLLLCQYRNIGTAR

[5] = biological target: T5, Muscarinic acetylcholine receptor M5 (Rattus norvegicus, UniProt P08911); assay: Antagonist activity at rat muscarinic M5 receptor expressed in CHO cells by calcium mobilization assay; format: functional, cell-based
T5 sequence (P08911 whole entry): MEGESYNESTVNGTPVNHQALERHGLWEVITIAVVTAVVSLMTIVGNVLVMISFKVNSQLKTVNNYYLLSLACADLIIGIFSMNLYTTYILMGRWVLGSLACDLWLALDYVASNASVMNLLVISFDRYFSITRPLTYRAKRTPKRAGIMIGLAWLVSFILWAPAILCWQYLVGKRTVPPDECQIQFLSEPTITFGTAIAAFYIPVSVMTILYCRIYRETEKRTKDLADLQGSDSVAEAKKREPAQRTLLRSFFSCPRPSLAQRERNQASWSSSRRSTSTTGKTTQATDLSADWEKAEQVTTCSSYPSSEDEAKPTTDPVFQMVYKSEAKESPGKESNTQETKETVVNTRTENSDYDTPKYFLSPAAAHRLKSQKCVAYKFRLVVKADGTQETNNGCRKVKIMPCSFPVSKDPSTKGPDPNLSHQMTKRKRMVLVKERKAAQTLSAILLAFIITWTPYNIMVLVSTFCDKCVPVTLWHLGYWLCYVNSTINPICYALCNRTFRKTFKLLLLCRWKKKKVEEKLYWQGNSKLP

Rattus norvegicus [6] = organism: Rattus norvegicus; assay: Selectivity for rat muscarinic M1 receptor over rat muscarinic M3 receptor by calcium mobilization assay
Rattus norvegicus [7] = organism: Rattus norvegicus; assay: Selectivity for rat muscarinic M1 receptor over rat muscarinic M4 receptor by calcium mobilization assay
Rattus norvegicus [8] = organism: Rattus norvegicus; assay: Selectivity for rat muscarinic M1 receptor over rat muscarinic M5 receptor by calcium mobilization assay
[9] = biological target: T6, Muscarinic acetylcholine receptor M1 (Homo sapiens) (UniProt P11229); assay: Inhibition of human muscarinic M1 receptor
T6 sequence (whole entry): T1 sequence (P08482 whole entry) with V5A, S254T, S309P, K320R, G337A, V413I

[10] = biological target: T1, Muscarinic acetylcholine receptor M1; assay: Displacement of [3H]NMS from rat muscarinic M1 receptor expressed in CHO cells; format: cell-based
Summary of the method: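 Competition binding against the orthosteric radioligand [³H]-N-methylscopolamine on rat mAChR subtypes from CHO cell lines, with atropine as positive control. Ki values are averages of three independent experiments.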

[11] = biological target: T2, Muscarinic acetylcholine receptor M2; assay: Displacement of [3H]NMS from rat muscarinic M2 receptor expressed in CHO cells; format: cell-based
[12] = biological target: T3, Muscarinic acetylcholine receptor M3; assay: Displacement of [3H]NMS from rat muscarinic M3 receptor expressed in CHO cells; format: cell-based
[13] = biological target: T4, Muscarinic acetylcholine receptor M4; assay: Displacement of [3H]NMS from rat muscarinic M4 receptor expressed in CHO cells; format: cell-based
[14] = biological target: T5, Muscarinic acetylcholine receptor M5; assay: Displacement of [3H]NMS from rat muscarinic M5 receptor expressed in CHO cells; format: cell-based

IC50 [1]	IC50 [2]	IC50 [3]	IC50 [4]	IC50 [5]	Ratio IC50 (Rattus norvegicus [6])	Ratio IC50 (Rattus norvegicus [7])	Ratio IC50 (Rattus norvegicus [8])	Activity [9]	Ki [10]	Ki [11]	Ki [12]	Ki [13]	Ki [14]	Structure (SMILES)
4.6 µM	> 150 µM	> 150 µM	> 150 µM	> 150 µM	> 32	> 32	> 32	–	–	–	–	–	–	CCN1CCN(c2ccc(NC(=O)C3CCCCC3)cc2Cl)CC1
> 150 µM	> 150 µM	> 150 µM	> 150 µM	> 150 µM	–	–	–	–	–	–	–	–	–	CCN1CCN(c2ccc(NC(=O)CC(C)(C)C)cc2Cl)CC1
0.49 µM	> 150 µM	> 150 µM	7.9 µM	> 150 µM	–	–	–	Active	–	–	–	–	–	CCCCCC(=O)Nc1ccc(N2CCN(CC)CC2)c(Cl)c1
0.44 µM	3.5 µM	3.1 µM	> 150 µM	1.1 µM	7	> 340	2.4	–	0.0127 µM	0.338 µM	0.0748 µM	0.445 µM	0.0857 µM	CCN1CCN(c2ccc(NC(=O)CCC3CCCC3)cc2Cl)CC1

More lines, now with the values behind:

Structure (SMILES)	IC50 [1]	IC50 [2]	IC50 [3]	IC50 [4]	IC50 [5]	Ratio IC50 (Rattus norvegicus [6])	Ratio IC50 (Rattus norvegicus [7])	Ratio IC50 (Rattus norvegicus [8])	Activity [9]	Ki [10]	Ki [11]	Ki [12]	Ki [13]	Ki [14]
CCN1CCN(c2ccc(NC(=O)COc3ccccc3)cc2Cl)CC1	3.3 µM	> 150 µM	> 150 µM	> 150 µM	> 150 µM	> 45	> 45	> 45	–	–	–	–	–	–
CCN1CCN(c2ccc(NC(=O)COCc3ccccc3)cc2Cl)CC1	18.8 µM	> 150 µM	> 150 µM	> 150 µM	> 150 µM	–	–	–	–	–	–	–	–	–
CCCCOc1cccc(C(=O)Nc2ccc(N3CCN(CC)CC3)c(Cl)c2)c1	0.58 µM	–	–	5.1 µM	–	–	–	–	Active	–	–	–	–	–
CCN1CCN(c2ccc(NC(=O)CCc3ccccc3)cc2Cl)CC1	1.1 µM	52 µM	70 µM	18 µM	7.6 µM	63	16	6.9	–	–	–	–	–	–
CN1CCN(CC(=O)N2c3ccccc3C(=O)Nc3cccnc32)CC1	–	–	–	–	–	20	20	20	–	–	–	–	–	–
CCN1CCN(c2ccc(NC(=O)c3ccccc3)cc2Cl)CC1	5 µM	> 150 µM	> 150 µM	66 µM	> 150 µM	–	–	–	–	–	–	–	–	–
CCN1CCN(c2ccc(NC(=O)[C@H]3C[C@@H]3c3ccccc3)cc2Cl)CC1	1.15 µM	29 µM	24 µM	20 µM	13 µM	–	–	–	–	–	–	–	–	–
CCN1CCN(c2ccc(NC(=O)Cc3ccc(F)cc3)cc2Cl)CC1	5.6 µM	> 150 µM	> 150 µM	> 150 µM	> 150 µM	> 26	> 26	> 26	–	–	–	–	–	–
CCCC(=O)Nc1ccc(N2CCN(CC)CC2)c(Cl)c1	> 150 µM	> 150 µM	> 150 µM	> 150 µM	> 150 µM	–	–	–	–	–	–	–	–	–
